Measured values taken from ChEMBL document CHEMBL4130520 (ACS Med Chem Lett, 2017).
In brackets after ≈: the same amount, converted by molar mass.

Assays:
[1] = system: Mycobacterium tuberculosis; test: Antitubercular activity against Mycobacterium tuberculosis H37Rv after 4 days by MABA method; type: functional; details: 96 h
In short: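 Aerobic culture of H37Rv in microplate Alamar blue assay. MIC90 taken as the minimum concentration giving 90% growth inhibition. Each value is the mean of at least two independent determinations. Most compounds were tested as RS,SR diastereomer mixtures; a few were tested only as the pure R,S enantiomer.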

[2] = target: Voltage-gated inwardly rectifying potassium channel KCNH2 (Homo sapiens, UniProt Q12809); test: Inhibition of human ERG
Sequence of Voltage-gated inwardly rectifying potassium channel KCNH2 (Q12809 whole entry): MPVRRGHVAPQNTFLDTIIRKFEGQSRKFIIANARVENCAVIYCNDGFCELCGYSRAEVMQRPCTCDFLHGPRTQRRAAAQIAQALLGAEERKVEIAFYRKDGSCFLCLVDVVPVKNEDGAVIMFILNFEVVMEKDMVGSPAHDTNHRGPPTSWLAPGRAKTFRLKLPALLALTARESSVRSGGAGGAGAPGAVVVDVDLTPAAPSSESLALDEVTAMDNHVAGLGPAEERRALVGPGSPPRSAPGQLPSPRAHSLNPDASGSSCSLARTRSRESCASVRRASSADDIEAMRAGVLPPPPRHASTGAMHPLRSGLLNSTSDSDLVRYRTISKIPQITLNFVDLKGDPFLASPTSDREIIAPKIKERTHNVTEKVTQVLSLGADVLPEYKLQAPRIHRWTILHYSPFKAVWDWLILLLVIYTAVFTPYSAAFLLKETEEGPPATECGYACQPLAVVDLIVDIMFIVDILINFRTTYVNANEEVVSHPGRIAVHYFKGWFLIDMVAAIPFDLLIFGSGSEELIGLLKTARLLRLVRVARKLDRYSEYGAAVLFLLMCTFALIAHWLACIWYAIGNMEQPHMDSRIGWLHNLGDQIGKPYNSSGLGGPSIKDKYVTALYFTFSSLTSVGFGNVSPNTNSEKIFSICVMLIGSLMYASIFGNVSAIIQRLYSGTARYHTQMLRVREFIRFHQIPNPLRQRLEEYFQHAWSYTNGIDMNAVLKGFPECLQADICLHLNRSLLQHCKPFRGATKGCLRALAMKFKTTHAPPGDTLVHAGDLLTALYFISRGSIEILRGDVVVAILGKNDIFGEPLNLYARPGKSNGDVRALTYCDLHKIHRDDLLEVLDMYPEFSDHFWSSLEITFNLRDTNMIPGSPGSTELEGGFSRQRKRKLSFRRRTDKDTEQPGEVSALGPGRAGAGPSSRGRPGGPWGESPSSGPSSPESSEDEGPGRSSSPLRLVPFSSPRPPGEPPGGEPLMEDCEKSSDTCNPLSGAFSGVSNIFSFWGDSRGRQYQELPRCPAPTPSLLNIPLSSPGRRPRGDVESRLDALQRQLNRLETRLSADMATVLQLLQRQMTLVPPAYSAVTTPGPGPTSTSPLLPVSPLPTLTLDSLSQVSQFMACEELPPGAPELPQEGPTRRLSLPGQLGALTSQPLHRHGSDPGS

Structure (SMILES) | MIC90 [1] [µg/mL] | IC50 [2] [µM]
COc1nc2ccc(Cl)cc2cc1C(c1ccccc1)C(O)(CCN(C)C)c1cccc2ccccc12 (stereo not given) | 0.71 (≈ 1.39 µM) | 6.9
COc1cccc(C(c2cc3cc(C#N)ccc3nc2OC)C(O)(CCN(C)C)c2cccc(F)c2)c1F (stereo not given) | 0.18 (≈ 0.348 µM) | –
COc1cccc(C(c2cc3cc(N4CC5(COC5)C4)ccc3nc2OC)C(O)(CCN(C)C)c2cccc(OC(F)(F)F)c2)c1OC (stereo not given) | 0.75 (≈ 1.12 µM) | –
COc1nc2ccc(C(=O)N(C)C)cc2cc1C(c1ccccc1)C(O)(CCN(C)C)c1cccc2ccccc12 (stereo not given) | 2.2 (≈ 4.02 µM) | 6.3
COc1nc2ccc(CC(C)=O)cc2cc1C(c1ccccc1)C(O)(CCN(C)C)c1cccc2ccccc12 (stereo not given) | > 7 | 10
COc1cccc([C@H](c2cc3cc(N(C)S(=O)(=O)N(C)C)ccc3nc2OC)[C@@](O)(CCN(C)C)c2cccc(F)c2)c1OC | 1.13 (≈ 1.76 µM) | –
COc1nc2ccc(Br)cc2cc1C(c1cccc(F)c1)C(O)(CCN(C)C)c1cccc(OC(F)(F)F)c1 (stereo not given) | 0.25 (≈ 0.412 µM) | –
COc1nc2ccc(N3CC4(COC4)C3)cc2cc1[C@@H](c1ccccc1)[C@@](O)(CCN(C)C)c1cccc2ccccc12 | 0.71 (≈ 1.24 µM) | –
COc1cccc([C@@H](c2cc3cc(N4CC[S+]([O-])CC4)ccc3nc2OC)[C@@](O)(CCN(C)C)c2cccc(F)c2)c1F | > 5 | –
CCc1ccc2nc(OC)c(C(c3ccccc3)C(O)(CCN(C)C)c3cccc4ccccc34)cc2c1 (stereo not given) | 0.23 (≈ 0.456 µM) | –
COc1cccc([C@@H](c2cc3cc(N4CC5(COC5)C4)ccc3nc2OC)[C@@](O)(CCN(C)C)c2cccc(C)c2)c1F | 1.1 (≈ 1.88 µM) | –
CC#Cc1ccc2nc(OC)c(C(c3ccccc3)C(O)(CCN(C)C)c3cccc4ccccc34)cc2c1 (stereo not given) | 6.1 (≈ 11.9 µM) | 7.9
COc1nc2ccccc2cc1C(c1ccccc1)C(O)(CCN(C)C)c1cccc2ccccc12 (stereo not given) | 1.9 (≈ 3.99 µM) | 1.6
COc1nc2ccc(C3CC3)cc2cc1C(c1ccccc1)C(O)(CCN(C)C)c1cccc2ccccc12 (stereo not given) | 0.13 (≈ 0.252 µM) | –
COc1cccc(C(c2cc3cc(Br)ccc3nc2OC)C(O)(CCN(C)C)c2cccc(OC)c2OC)c1OC (stereo not given) | 0.2 (≈ 0.32 µM) | –
COc1cccc([C@@H](c2cc3cc(N4CCSCC4)ccc3nc2OC)[C@@](O)(CCN(C)C)c2cccc(F)c2)c1F | 0.19 (≈ 0.32 µM) | –
COc1cccc([C@@H](c2cc3cc(N4CC5(COC5)C4)ccc3nc2OC)[C@@](O)(CCN(C)C)c2cccc(Cl)c2)c1F | 0.31 (≈ 0.511 µM) | –
COc1cccc([C@](O)(CCN(C)C)[C@H](c2cc3cc(N4CC5(COC5)C4)ccc3nc2OC)c2cccc(OC)c2F)c1 | 0.87 (≈ 1.45 µM) | –
COc1cccc([C@H](c2cc3cc(N4CCSCC4)ccc3nc2OC)[C@@](O)(CCN(C)C)c2cccc(F)c2)c1OC | 0.28 (≈ 0.462 µM) | –
COc1cccc([C@H](c2cc3cc(N4CC[S+]([O-])CC4)ccc3nc2OC)[C@@](O)(CCN(C)C)c2cccc(F)c2)c1OC | 4.8 (≈ 7.72 µM) | –
COc1nc2ccc(N3CCOCC3)cc2cc1C(c1cccc(F)c1)C(O)(CCN(C)C)c1cccc(OC(F)(F)F)c1 (stereo not given) | 0.85 (≈ 1.39 µM) | –
C#Cc1ccc2nc(OC)c(C(c3ccccc3)C(O)(CCN(C)C)c3cccc(F)c3)cc2c1 (stereo not given) | 0.36 (≈ 0.768 µM) | –
COc1cccc(C(c2cc3cc(OC(F)(F)F)ccc3nc2OC)C(O)(CCN(C)C)c2cccc(OC(F)(F)F)c2)c1F (stereo not given) | 1.1 (≈ 1.71 µM) | –
COc1cccc(C(O)(CCN(C)C)C(c2cc3cc(Br)ccc3nc2OC)c2cccc(OC)c2F)c1 (stereo not given) | 0.1 (≈ 0.171 µM) | –
COc1cccc(C(c2cc3cc(C#N)ccc3nc2OC)C(O)(CCN(C)C)c2cccc(F)c2)c1OC (stereo not given) | 0.17 (≈ 0.321 µM) | –

Structure (SMILES) | MIC90 [1] [µg/mL] | IC50 [2] [µM]
COc1cccc(C(c2cc3cc(C#N)ccc3nc2OC)C(O)(CCN(C)C)c2cccc(OC(F)(F)F)c2)c1F (stereo not given) | 0.26 (≈ 0.446 µM) | –
COc1nc2ccc(CN(C)C)cc2cc1C(c1ccccc1)C(O)(CCN(C)C)c1cccc2ccccc12 (stereo not given) | 3.7 (≈ 6.93 µM) | 4.8
COc1cccc(C(c2cc3cc(N4CCOCC4)ccc3nc2OC)C(O)(CCN(C)C)c2cccc(OC)c2OC)c1OC (stereo not given) | 2.5 (≈ 3.96 µM) | –
COc1cccc(C(c2cc3cc(C#N)ccc3nc2OC)C(O)(CCN(C)C)c2cccc(C)c2)c1F (stereo not given) | 0.09 (≈ 0.175 µM) | –
COc1cccc(C(c2cc3cc(C#N)ccc3nc2OC)C(O)(CCN(C)C)c2cccc(OC(F)(F)F)c2)c1OC (stereo not given) | 0.21 (≈ 0.353 µM) | –
COc1cccc(C(c2cc3cc(Br)ccc3nc2OC)C(O)(CCN(C)C)c2cccc(F)c2)c1F (stereo not given) | 0.1 (≈ 0.175 µM) | –
COc1nc2ccc(N)cc2cc1C(c1ccccc1)C(O)(CCN(C)C)c1cccc2ccccc12 (stereo not given) | 1.9 (≈ 3.86 µM) | –
COc1nc2ccc(N(C)S(=O)(=O)N(C)C)cc2cc1[C@@H](c1ccccc1)[C@@](O)(CCN(C)C)c1cccc(F)c1 | 5 (≈ 8.61 µM) | –
COc1nc2ccc(CO)cc2cc1C(c1ccccc1)C(O)(CCN(C)C)c1cccc2ccccc12 (stereo not given) | 1.6 (≈ 3.16 µM) | 10
COc1cccc(C(c2cc3cc(N4CCCCC4)ccc3nc2OC)C(O)(CCN(C)C)c2cccc(OC(F)(F)F)c2)c1F (stereo not given) | 2.3 (≈ 3.58 µM) | –
COc1nc2ccc(OC(F)(F)F)cc2cc1C(c1ccccc1)C(O)(CCN(C)C)c1cccc2ccccc12 (stereo not given) | 0.24 (≈ 0.428 µM) | –
COc1cccc(C(c2cc3cc(N4CC5(COC5)C4)ccc3nc2OC)C(O)(CCN(C)C)c2cccc(OC(F)(F)F)c2)c1F (stereo not given) | 0.77 (≈ 1.17 µM) | –
COc1nc2ccc(Br)cc2cc1C(c1ccccc1)C(O)(CCN(C)C)c1cccc(F)c1 (stereo not given) | 0.23 (≈ 0.439 µM) | –
COc1nc2ccc(C)cc2cc1C(c1ccccc1)C(O)(CCN(C)C)c1cccc2ccccc12 (stereo not given) | 1.74 (≈ 3.55 µM) | –
COc1cccc([C@@H](c2cc3cc(N4CCS(=O)(=O)CC4)ccc3nc2OC)[C@@](O)(CCN(C)C)c2cccc(F)c2)c1F | > 5 | –
COc1cccc([C@@H](c2cc3cc(S(C)(=O)=O)ccc3nc2OC)[C@@](O)(CCN(C)C)c2cccc(F)c2)c1F | 2.3 (≈ 4.03 µM) | –
COc1nc2ccc(/C=N/O)cc2cc1C(c1ccccc1)C(O)(CCN(C)C)c1cccc2ccccc12 (stereo not given) | 6 (≈ 11.5 µM) | 3.5
COc1nc2ccc(F)cc2cc1C(c1ccccc1)C(O)(CCN(C)C)c1cccc2ccccc12 (stereo not given) | 0.94 (≈ 1.9 µM) | –
COc1cccc(C(c2cc3cc(Br)ccc3nc2OC)C(O)(CCN(C)C)c2cccc(F)c2)c1OC (stereo not given) | 0.04 (≈ 0.0686 µM) | –
COc1nc2ccc(C(=O)O)cc2cc1C(c1ccccc1)C(O)(CCN(C)C)c1cccc2ccccc12 (stereo not given) | > 6.7 | 10
COc1cccc(C(c2cc3cc(N4CCOCC4)ccc3nc2OC)C(O)(CCN(C)C)c2cccc(OC(F)(F)F)c2)c1OC (stereo not given) | 0.68 (≈ 1.04 µM) | –
C=Cc1ccc2nc(OC)c(C(c3ccccc3)C(O)(CCN(C)C)c3cccc4ccccc34)cc2c1 (stereo not given) | 1.9 (≈ 3.78 µM) | –
COc1nc2ccc(NC3CCCC3)cc2cc1C(c1ccccc1)C(O)(CCN(C)C)c1cccc2ccccc12 (stereo not given) | 1.7 (≈ 3.04 µM) | –
COc1nc2ccc(C#N)cc2cc1C(c1cccc(F)c1)C(O)(CCN(C)C)c1cccc(OC(F)(F)F)c1 (stereo not given) | 0.47 (≈ 0.849 µM) | –
COc1cccc(C(c2cc3cc(C#N)ccc3nc2OC)C(O)(CCN(C)C)c2cccc(Cl)c2)c1F (stereo not given) | 0.13 (≈ 0.243 µM) | –

Structure (SMILES) | MIC90 [1] [µg/mL] | IC50 [2] [µM]
COc1nc2ccc(C#N)cc2cc1C(c1ccccc1)C(O)(CCN(C)C)c1cccc(F)c1 (stereo not given) | 0.69 (≈ 1.47 µM) | –
C#Cc1ccc2nc(OC)c(C(c3ccccc3)C(O)(CCN(C)C)c3cccc4ccccc34)cc2c1 (stereo not given) | 0.48 (≈ 0.959 µM) | –
COc1cccc(C(c2cc3cc(F)ccc3nc2OC)C(O)(CCN(C)C)c2cccc(OC(F)(F)F)c2)c1F (stereo not given) | 0.21 (≈ 0.364 µM) | –
COc1nc2ccc(I)cc2cc1C(c1ccccc1)C(O)(CCN(C)C)c1cccc2ccccc12 (stereo not given) | 0.2 (≈ 0.332 µM) | –
COc1cccc(C(O)(CCN(C)C)C(c2cc3cc(C#N)ccc3nc2OC)c2cccc(OC)c2F)c1 (stereo not given) | 0.09 (≈ 0.17 µM) | –
COc1cccc(C(c2cc3cc(N4CC5(COC5)C4)ccc3nc2OC)C(O)(CCN(C)C)c2cccc(F)c2)c1OC (stereo not given) | 0.66 (≈ 1.1 µM) | –
COc1cccc(C(c2cc3cc(C#N)ccc3nc2OC)C(O)(CCN(C)C)c2cccc(OC)c2OC)c1OC (stereo not given) | 0.34 (≈ 0.595 µM) | –
COc1nc2ccc(Cl)cc2cc1C(c1cccc(F)c1)C(O)(CCN(C)C)c1cccc(OC(F)(F)F)c1 (stereo not given) | 0.09 (≈ 0.16 µM) | –
COc1cccc(C(c2cc3cc(Br)ccc3nc2OC)C(O)(CCN(C)C)c2cccc(OC(F)(F)F)c2)c1OC (stereo not given) | 0.09 (≈ 0.139 µM) | –
COc1cccc([C@@H](c2cc3cc(SC)ccc3nc2OC)[C@@](O)(CCN(C)C)c2cccc(F)c2)c1F | 0.13 (≈ 0.241 µM) | –
COc1nc2ccc(NC3CCC3)cc2cc1[C@@H](c1ccccc1)[C@@](O)(CCN(C)C)c1cccc2ccccc12 | 0.48 (≈ 0.88 µM) | –
COc1nc2ccc(N(C)S(=O)(=O)c3ccccc3)cc2cc1[C@@H](c1ccccc1)[C@@](O)(CCN(C)C)c1cccc(F)c1 | 4.1 (≈ 6.68 µM) | –
COc1cccc(C(c2cc3cc(N4CCNCC4)ccc3nc2OC)C(O)(CCN(C)C)c2cccc(OC(F)(F)F)c2)c1F (stereo not given) | 0.66 (≈ 1.03 µM) | –
COc1cccc(C(c2cc3cc(N4CCOCC4)ccc3nc2OC)C(O)(CCN(C)C)c2cccc(OC(F)(F)F)c2)c1F (stereo not given) | 0.14 (≈ 0.218 µM) | –
CO/N=C/c1ccc2nc(OC)c([C@@H](c3ccccc3)[C@](O)(CCN(C)C)c3cccc4ccccc34)cc2c1 | 0.21 (≈ 0.394 µM) | 2.2
COc1cccc(C(c2cc3cc(Br)ccc3nc2OC)C(O)(CCN(C)C)c2cccc(Cl)c2)c1F (stereo not given) | 0.07 (≈ 0.119 µM) | –
COc1nc2ccc(C(F)(F)F)cc2cc1C(c1ccccc1)C(O)(CCN(C)C)c1cccc2ccccc12 (stereo not given) | 0.38 (≈ 0.698 µM) | –
COc1cccc(C(c2cc3cc(Br)ccc3nc2OC)C(O)(CCN(C)C)c2cccc(OC(F)(F)F)c2)c1F (stereo not given) | 0.09 (≈ 0.141 µM) | –
COc1cccc([C@H](c2cc3cc(N4CCS(=O)(=O)CC4)ccc3nc2OC)[C@@](O)(CCN(C)C)c2cccc(F)c2)c1OC | > 5 | –
COc1nc2ccc(CN)cc2cc1C(c1ccccc1)C(O)(CCN(C)C)c1cccc2ccccc12 (stereo not given) | > 12 | 1.7
COc1cccc(C(c2cc3cc(Cl)ccc3nc2OC)C(O)(CCN(C)C)c2cccc(OC)c2OC)c1OC (stereo not given) | 0.25 (≈ 0.43 µM) | –
COc1cccc(C(c2cc3cc(Br)ccc3nc2OC)C(O)(CCN(C)C)c2cccc(C)c2)c1F (stereo not given) | 0.04 (≈ 0.0705 µM) | –
COc1cccc(C(c2cc3cc(N4CC5(COC5)C4)ccc3nc2OC)[C@@](O)(CCN(C)C)c2cccc(F)c2)c1F (single isomer, unassigned) | 0.51 (≈ 0.865 µM) | –
COc1nc2ccc(Br)cc2cc1[C@@H](c1ccccc1)[C@@](O)(CCN(C)C)c1cccc2ccccc12 [BEDAQUILINE] | 0.09 (≈ 0.162 µM) | –
